From ChEMBL document CHEMBL4622950, “The synthesis and antituberculosis activity of 5-alkynyl uracil derivatives” (Bioorg Med Chem Lett, 2020)
In brackets after ≈: the same amount, converted by molar mass.

What was measured:
[1] = tested on: Mycobacterium tuberculosis; assay: Antitubercular activity against Mycobacterium bovis BCG assessed as bacterial growth inhibition at 50 to 100 ug/ml by MABA relative to control; type: functional, variant bovis BCG
[2] = tested on: Mycobacterium tuberculosis; assay: Antitubercular activity against Mycobacterium bovis BCG assessed as bacterial growth inhibition at 10 ug/ml by MABA relative to control; type: functional; details: variant bovis BCG, read-out: GI
[3] = tested on: Mycobacterium tuberculosis; assay: Antitubercular activity against Mycobacterium bovis BCG assessed as bacterial growth inhibition by alamar blue staining based assay; type: functional; details: variant bovis BCG
Summary of the method: (§1)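 Whole-cell growth inhibition of Mycobacterium bovis and M. tuberculosis H37Ra, read quantitatively by Microplate Alamar Blue Assay (alamar blue reagent). Compounds were tested across 1 to 100 µg/ml. Activity was expressed as MIC50 (µg/ml) from this concentration series.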

[4] = tested on: Mycobacterium tuberculosis; assay: Antitubercular activity against Mycobacterium bovis BCG assessed as bacterial growth inhibition at 100 ug/ml by MABA relative to control; type: functional; details: variant bovis BCG, read-out: GI
[5] = tested on: Mycobacterium tuberculosis; assay: Antitubercular activity against Mycobacterium bovis BCG assessed as bacterial growth inhibition at 10 to 50 ug/ml by MABA relative to control; type: functional, variant bovis BCG
[6] = tested on: Mycobacterium tuberculosis; assay: Antitubercular activity against Mycobacterium bovis BCG assessed as bacterial growth inhibition at 1 to 5 ug/ml by MABA relative to control; type: functional, variant bovis BCG
[7] = tested on: Mycobacterium tuberculosis; assay: Antitubercular activity against Mycobacterium bovis BCG assessed as bacterial growth inhibition by MABA relative to control; type: functional, variant bovis BCG; summary of the method: as §1
[8] = tested on: Mycobacterium tuberculosis; assay: Antitubercular activity against Mycobacterium bovis BCG assessed as bacterial growth inhibition at 50 ug/ml by MABA relative to control; type: functional; details: variant bovis BCG, read-out: GI
[9] = tested on: Mycobacterium tuberculosis; assay: Antitubercular activity against Mycobacterium bovis BCG assessed as bacterial growth inhibition at 25 ug/ml by MABA relative to control; type: functional; details: variant bovis BCG, read-out: GI
[10] = tested on: Mycobacterium tuberculosis; assay: Antitubercular activity against Mycobacterium bovis BCG assessed as bacterial growth inhibition at 5 ug/ml by MABA relative to control; type: functional; details: variant bovis BCG, read-out: GI
[11] = tested on: Mycobacterium tuberculosis; assay: Antitubercular activity against Mycobacterium bovis BCG assessed as bacterial growth inhibition at 1 ug/ml by MABA relative to control; type: functional; details: variant bovis BCG, read-out: GI

| Structure (SMILES) | inhibition of growth at 10 µg/mL [2] [%] | MIC50 [3] [µg/mL] | inhibition of growth at 100 µg/mL [4] [%] | growth inhibition (GI) [6] [%] | other results |
| --- | --- | --- | --- | --- | --- |
| O=c1[nH]cc(C#Cc2ccccc2)c(=O)[nH]1 | 40 | 17.4 (≈ 82 µM) | – | – | growth inhibition (GI) [1]: 90% |
| O=c1[nH]cc(C#CC2CCCCC2)c(=O)[nH]1 | – | 2.5 (≈ 11.5 µM) | 90 | 50 | growth inhibition (GI) [5]: 75% |
| CCCCCCC#Cc1c[nH]c(=O)[nH]c1=O | – | – | – | – | growth inhibition (GI) [7]: 0% |
| O=c1[nH]c(=O)n([C@@H]2O[C@H](CO)[C@@H](O)[C@H]2O)cc1C#CC1CC1 | – | 2.4 (≈ 7.78 µM) | 90 | 50 | – |
| CCCCCCC#Cc1cn([C@@H]2O[C@H](CO)[C@@H](O)[C@H]2O)c(=O)[nH]c1=O | 0 | < 50 | 60 | – | inhibition of growth at 50 µg/mL [8]: 0% |
| CC#Cc1c[nH]c(=O)[nH]c1=O | – | – | – | – | growth inhibition (GI) [7]: 0% |
| CCC#Cc1c[nH]c(=O)[nH]c1=O | – | – | – | – | growth inhibition (GI) [7]: 0% |
| O=c1[nH]c(=O)n([C@@H]2O[C@H](CO)[C@@H](O)[C@H]2O)cc1C#CC(O)c1ccccc1 (stereo partly drawn) | – | 1.4 (≈ 3.74 µM) | – | 100 | – |
| CCCCC#Cc1c[nH]c(=O)[nH]c1=O | – | – | – | – | growth inhibition (GI) [7]: 0% |
| O=c1[nH]cc(C#CC2CC2)c(=O)[nH]1 | – | 7.8 (≈ 44.3 µM) | 80 | – | growth inhibition (GI) [5]: 60% |
| O=c1[nH]c(=O)n([C@@H]2O[C@H](CO)[C@@H](O)[C@H]2O)cc1C#Cc1ccccc1 | 75 | 2.7 (≈ 7.84 µM) | – | 50 | growth inhibition (GI) [1]: 90% |
| CCCCC#Cc1cn([C@@H]2O[C@H](CO)[C@@H](O)[C@H]2O)c(=O)[nH]c1=O | 0 | 50 (≈ 154 µM) | 50 | – | inhibition of growth at 50 µg/mL [8]: 0% |
| C[Si](C)(C)C#Cc1c[nH]c(=O)[nH]c1=O | – | 100 (≈ 480 µM) | 50 | – | – |
| O=c1[nH]cc(C#CC(O)c2ccccc2)c(=O)[nH]1 (stereo not drawn) | 80 | 3.1 (≈ 12.8 µM) | – | 50 | growth inhibition (GI) [1]: 90% |
| O=c1[nH]c(=O)n([C@@H]2O[C@H](CO)[C@@H](O)[C@H]2O)cc1C#CC1CCCCC1 | – | 19.2 (≈ 54.8 µM) | 90 | 10 | inhibition of growth at 25 µg/mL [9]: 60% |
| N[C@@H]1CONC1=O [CYCLOSERINE] | 71 | 5.1 (≈ 50 µM) | – | – | inhibition of growth at 5 µg/mL [10]: 50% |
| NNC(=O)c1ccncc1 [ISONIAZID] | – | 0.9 (≈ 6.56 µM) | – | – | inhibition of growth at 1 µg/mL [11]: 100% |
| CO[C@H]1/C=C/O[C@@]2(C)Oc3c(C)c(O)c4c(O)c(c(/C=N/N5CCN(C)CC5)c(O)c4c3C2=O)NC(=O)/C(C)=C\C=C\[C@H](C)[C@H](O)[C@@H](C)[C@@H](O)[C@@H](C)[C@H](OC(C)=O)[C@@H]1C [RIFAMPIN] | – | 0.8 (≈ 0.972 µM) | – | – | inhibition of growth at 1 µg/mL [11]: 100% |
